In brackets after ≈: the same amount, converted by molar mass.
What was measured:
Assay type in all cases: functional
Pseudomonas aeruginosa [1] = test: Antibacterial activity against Pseudomonas aeruginosa PA5020 assessed as time required for reduction of bacterial load to 3 log CFU/ml at 0.6 mg/ml up to 48 hrs by time-kill assay
Outline: (§1)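 Overnight cultures were diluted and grown at 37°C to OD600 ≈0.3, then set at 5 × 10^5–1 × 10^6 CFU/ml in 10 ml CAMHB. Drug was added at 0.2, 0.6 or 2.0 mg/ml, and cultures were shaken at 37°C. Samples taken at 0, 0.5, 1, 2, 4, 8 and 24 h were washed twice in CAMHB, diluted in saline and plated on Mueller-Hinton agar. Plates were incubated up to 48 h before colony counting.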

Pseudomonas aeruginosa [2] = test: Antibacterial activity against Pseudomonas aeruginosa PA5043 assessed as time required for reduction of bacterial load to 3 log CFU/ml at 0.2 mg/ml up to 48 hrs by time-kill assay; outline: as §1
Pseudomonas aeruginosa [3] = test: Antibacterial activity against Pseudomonas aeruginosa PA5063 by broth dilution method
Outline: (§2)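 Broth microdilution MIC per CLSI reference method; twofold serial dilutions in cation-adjusted Mueller-Hinton broth. […] Endpoint read by OD600 and confirmed visually.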

Pseudomonas aeruginosa [4] = test: Antibacterial activity against Pseudomonas aeruginosa PA881 by broth dilution method; outline: as §2
Pseudomonas aeruginosa [5] = test: Antibacterial activity against Pseudomonas aeruginosa PA876 assessed as time required for reduction of bacterial load to 3 log CFU/ml at 0.2 mg/ml up to 48 hrs by time-kill assay; outline: as §1
Pseudomonas aeruginosa [6] = test: Antibacterial activity against Pseudomonas aeruginosa PA5043 by broth dilution method; outline: as §2
Pseudomonas aeruginosa [7] = test: Antibacterial activity against Pseudomonas aeruginosa PA1022 by broth dilution method
Pseudomonas aeruginosa [8] = test: Antibacterial activity against Pseudomonas aeruginosa PA5026 assessed as time required for reduction of bacterial load to 3 log CFU/ml at 2 mg/ml up to 48 hrs by time-kill assay; outline: as §1
Pseudomonas aeruginosa [9] = test: Antibacterial activity against Pseudomonas aeruginosa PA861 by broth dilution method; outline: as §2
Pseudomonas aeruginosa [10] = test: Antibacterial activity against Pseudomonas aeruginosa PA1022 assessed as time required for reduction of bacterial load to 3 log CFU/ml at 2 mg/ml up to 48 hrs by time-kill assay; outline: as §1
Pseudomonas aeruginosa [11] = test: Antibacterial activity against Pseudomonas aeruginosa PA1042 by broth dilution method; outline: as §2
Pseudomonas aeruginosa [12] = test: Antibacterial activity against Pseudomonas aeruginosa PA1022 assessed as time required for reduction of bacterial load to 3 log CFU/ml at 0.6 mg/ml up to 48 hrs by time-kill assay; outline: as §1
Pseudomonas aeruginosa [13] = test: Antibacterial activity against Pseudomonas aeruginosa PA5020 by broth dilution method
Pseudomonas aeruginosa [14] = test: Antibacterial activity against Pseudomonas aeruginosa PA5063 assessed as inhibition of biofilm formation by microtiter plate reader assay
Outline: (§3)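 Biofilms of cystic fibrosis P. aeruginosa isolates were grown and tested by a previously described method. The endpoint was the biofilm inhibitory concentration, the drug level that prevents biofilm cell growth, compared against planktonic broth-microdilution MICs.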

Pseudomonas aeruginosa [15] = test: Antibacterial activity against Pseudomonas aeruginosa ATCC 27853 by broth dilution method; outline: as §2
Staphylococcus aureus = test: Antibacterial activity against methicillin-resistant Staphylococcus aureus by broth dilution method; outline: as §2
Pseudomonas aeruginosa [16] = test: Antibacterial activity against Pseudomonas aeruginosa PA1054 assessed as time required for reduction of bacterial load to 3 log CFU/ml at 0.2 mg/ml up to 48 hrs by time-kill assay; outline: as §1
Pseudomonas aeruginosa [17] = test: Antibacterial activity against Pseudomonas aeruginosa PA880 assessed as time required for reduction of bacterial load to 3 log CFU/ml at 2 mg/ml up to 48 hrs by time-kill assay; outline: as §1
Pseudomonas aeruginosa [18] = test: Antibacterial activity against Pseudomonas aeruginosa PA899 assessed as time required for reduction of bacterial load to 3 log CFU/ml at 0.2 mg/ml up to 48 hrs by time-kill assay; outline: as §1
Pseudomonas aeruginosa [19] = test: Antibacterial activity against Pseudomonas aeruginosa PA880 by broth dilution method; outline: as §2
Pseudomonas aeruginosa [20] = test: Antibacterial activity against Pseudomonas aeruginosa PA5043 assessed as time required for reduction of bacterial load to 3 log CFU/ml at 2 mg/ml up to 48 hrs by time-kill assay; outline: as §1
Pseudomonas aeruginosa [21] = test: Antibacterial activity against Pseudomonas aeruginosa PA1036 by broth dilution method; outline: as §2
Pseudomonas aeruginosa [22] = test: Antibacterial activity against Pseudomonas aeruginosa PA861 assessed as time required for reduction of bacterial load to 3 log CFU/ml at 2 mg/ml up to 48 hrs by time-kill assay; outline: as §1
Pseudomonas aeruginosa [23] = test: Antibacterial activity against Pseudomonas aeruginosa PA1054 assessed as time required for reduction of bacterial load to 3 log CFU/ml at 0.6 mg/ml up to 48 hrs by time-kill assay; outline: as §1
Pseudomonas aeruginosa [24] = test: Antibacterial activity against Pseudomonas aeruginosa PA861 assessed as time required for reduction of bacterial load to 3 log CFU/ml at 0.2 mg/ml up to 48 hrs by time-kill assay; outline: as §1
Pseudomonas aeruginosa [25] = test: Antibacterial activity against Pseudomonas aeruginosa PA1042 assessed as inhibition of biofilm formation by microtiter plate reader assay; outline: as §3
Pseudomonas aeruginosa [26] = test: Antibacterial activity against Pseudomonas aeruginosa PA5020 assessed as time required for reduction of bacterial load to 3 log CFU/ml at 2 mg/ml up to 48 hrs by time-kill assay; outline: as §1
Pseudomonas aeruginosa [27] = test: Antibacterial activity against Pseudomonas aeruginosa PA5043 assessed as time required for reduction of bacterial load to 3 log CFU/ml at 0.6 mg/ml up to 48 hrs by time-kill assay; outline: as §1
Pseudomonas aeruginosa [28] = test: Antibacterial activity against Pseudomonas aeruginosa PA1042 assessed as time required for reduction of bacterial load to 3 log CFU/ml at 0.6 mg/ml up to 48 hrs by time-kill assay; outline: as §1
Burkholderia cepacia = test: Antibacterial activity against Burkholderia cepacia clinical isolates by broth dilution method
Pseudomonas aeruginosa [29] = test: Antibacterial activity against Pseudomonas aeruginosa PAM1032 overexpressing multidrug efflux pump MexAB-OprM by broth dilution method

With `C[C@H]1[C@H](NC(=O)/C(=N\OC(C)(C)C(=O)O)c2csc(N)n2)C(=O)N1S(=O)(=O)O` [AZTREONAM] the Time (Pseudomonas aeruginosa [1]) was greater than 24 h, the Time (Pseudomonas aeruginosa [2]) was 8 h and the MIC (Pseudomonas aeruginosa [3]) was 8 µg/mL (≈ 18.4 µM). It also gave an MIC50 (Pseudomonas aeruginosa [4]) of 2 µg/mL (≈ 4.59 µM), a Time (Pseudomonas aeruginosa [5]) greater than 24 h and an MIC (Pseudomonas aeruginosa [6]) of 1 µg/mL (≈ 2.3 µM). For the same compound, the MIC (Pseudomonas aeruginosa [7]) was 16 µg/mL (≈ 36.7 µM), the Time (Pseudomonas aeruginosa [8]) was greater than 24 h and the MIC (Pseudomonas aeruginosa [9]) was 128 µg/mL (≈ 294 µM). It also gave a Time (Pseudomonas aeruginosa [10]) of 24 h, an MIC (Pseudomonas aeruginosa [11]) of 0.5 µg/mL (≈ 1.15 µM) and a Time (Pseudomonas aeruginosa [12]) greater than 24 h. The MIC (Pseudomonas aeruginosa [13]) was 64 µg/mL (≈ 147 µM), the BBC (Pseudomonas aeruginosa [14]) was greater than 256 µg/mL and the MIC (Pseudomonas aeruginosa [15]) was 4 µg/mL (≈ 9.19 µM). It also gave an MIC50 (Staphylococcus aureus) greater than 512 µg/mL, an MIC90 (Staphylococcus aureus) greater than 512 µg/mL and a Time (Pseudomonas aeruginosa [16]) of 24 h. For the same compound, the Time (Pseudomonas aeruginosa [17]) was 4 h, the Time (Pseudomonas aeruginosa [18]) was greater than 24 h and the MIC (Pseudomonas aeruginosa [19]) was 0.5 µg/mL (≈ 1.15 µM). The Time (Pseudomonas aeruginosa [20]) was 2 h, the MIC (Pseudomonas aeruginosa [21]) was 32 µg/mL (≈ 73.5 µM) and the Time (Pseudomonas aeruginosa [22]) was 24 h. For the same compound, the Time (Pseudomonas aeruginosa [23]) was 24 h, the Time (Pseudomonas aeruginosa [24]) was greater than 24 h and the BBC (Pseudomonas aeruginosa [25]) was greater than 8 µg/mL. The Time (Pseudomonas aeruginosa [26]) was 24 h, the Time (Pseudomonas aeruginosa [27]) was 2 h and the Time (Pseudomonas aeruginosa [28]) was 4 h.
Work on `C[C@H]1COc2c(N3CCN(C)CC3)c(F)cc3c(=O)c(C(=O)O)cn1c23.C[C@H]1COc2c(N3CCN(C)CC3)c(F)cc3c(=O)c(C(=O)O)cn1c23.O` [LEVOFLOXACIN] yielded an MIC50 (Burkholderia cepacia) of 4 µg/mL, an MIC90 (Burkholderia cepacia) of 32 µg/mL and a Time (Pseudomonas aeruginosa [1]) of 4 h. For the same compound, the Time (Pseudomonas aeruginosa [2]) was “<=0.5 hr”, the MIC (Pseudomonas aeruginosa [3]) was 0.5 µg/mL and the MIC50 (Pseudomonas aeruginosa [4]) was 4 µg/mL. For the same compound, the Time (Pseudomonas aeruginosa [5]) was “<=0.5 hr”, the Time (Pseudomonas aeruginosa [8]) was “<=0.5 hr” and the MIC (Pseudomonas aeruginosa [9]) was 32 µg/mL. For the same compound, the Time (Pseudomonas aeruginosa [10]) was “<=0.5 hr”, the Time (Pseudomonas aeruginosa [12]) was “<=0.5 hr” and the MIC (Pseudomonas aeruginosa [13]) was 16 µg/mL. For the same compound, the BBC (Pseudomonas aeruginosa [14]) was 1 µg/mL, the MIC50 (Staphylococcus aureus) was 4 µg/mL and the MIC90 (Staphylococcus aureus) was 32 µg/mL. For the same compound, the Time (Pseudomonas aeruginosa [16]) was “<=0.5 hr”, the Time (Pseudomonas aeruginosa [17]) was “<=0.5 hr” and the Time (Pseudomonas aeruginosa [18]) was “<=0.5 hr”. The Time (Pseudomonas aeruginosa [20]) was “<=0.5 hr”, the MIC (Pseudomonas aeruginosa [21]) was 8 µg/mL and the Time (Pseudomonas aeruginosa [22]) was “<=0.5 hr”. For the same compound, the Time (Pseudomonas aeruginosa [23]) was “<=0.5 hr”, the Time (Pseudomonas aeruginosa [24]) was “<=0.5 hr” and the BBC (Pseudomonas aeruginosa [25]) was 1 µg/mL. The Time (Pseudomonas aeruginosa [26]) was 2 h, the Time (Pseudomonas aeruginosa [27]) was “<=0.5 hr” and the Time (Pseudomonas aeruginosa [28]) was “<=0.5 hr”.
With `NC[C@H]1O[C@H](O[C@H]2[C@H](O)[C@@H](O[C@H]3O[C@H](CO)[C@@H](O)[C@H](N)[C@H]3O)[C@H](N)C[C@@H]2N)[C@H](N)C[C@@H]1O` [TOBRAMYCIN] the MIC50 (Burkholderia cepacia) was greater than 32 µg/mL, the MIC90 (Burkholderia cepacia) was greater than 32 µg/mL and the Time (Pseudomonas aeruginosa [1]) was 2 h. The Time (Pseudomonas aeruginosa [2]) was 2 h, the MIC (Pseudomonas aeruginosa [3]) was 0.25 µg/mL (≈ 0.535 µM) and the MIC50 (Pseudomonas aeruginosa [4]) was 2 µg/mL (≈ 4.28 µM). It also gave a Time (Pseudomonas aeruginosa [5]) of 4 h, an MIC (Pseudomonas aeruginosa [6]) of 8 µg/mL (≈ 17.1 µM) and an MIC (Pseudomonas aeruginosa [7]) greater than 32 µg/mL. The Time (Pseudomonas aeruginosa [8]) was “<=0.5 hr”, the MIC (Pseudomonas aeruginosa [9]) was 16 µg/mL (≈ 34.2 µM) and the Time (Pseudomonas aeruginosa [10]) was 4 h. The MIC (Pseudomonas aeruginosa [11]) was 0.5 µg/mL (≈ 1.07 µM), the Time (Pseudomonas aeruginosa [12]) was 4 h and the MIC (Pseudomonas aeruginosa [13]) was 8 µg/mL (≈ 17.1 µM). For the same compound, the BBC (Pseudomonas aeruginosa [14]) was 2 µg/mL, the MIC (Pseudomonas aeruginosa [15]) was 0.25 µg/mL (≈ 0.535 µM) and the MIC50 (Staphylococcus aureus) was 128 µg/mL (≈ 274 µM). For the same compound, the MIC90 (Staphylococcus aureus) was greater than 128 µg/mL, the Time (Pseudomonas aeruginosa [16]) was “<=0.5 hr” and the Time (Pseudomonas aeruginosa [17]) was “<=0.5 hr”. For the same compound, the Time (Pseudomonas aeruginosa [18]) was “<=0.5 hr”, the MIC (Pseudomonas aeruginosa [19]) was 1 µg/mL (≈ 2.14 µM) and the Time (Pseudomonas aeruginosa [20]) was 1 h. It also gave an MIC (Pseudomonas aeruginosa [29]) of 0.25 µg/mL (≈ 0.535 µM), an MIC (Pseudomonas aeruginosa [21]) of 1 µg/mL (≈ 2.14 µM) and a Time (Pseudomonas aeruginosa [22]) of 4 h. The Time (Pseudomonas aeruginosa [23]) was “<=0.5 hr”, the Time (Pseudomonas aeruginosa [24]) was 8 h and the BBC (Pseudomonas aeruginosa [25]) was 1 µg/mL. For the same compound, the Time (Pseudomonas aeruginosa [26]) was 2 h, the Time (Pseudomonas aeruginosa [27]) was 1 h and the Time (Pseudomonas aeruginosa [28]) was 1 h.

Reference: ChEMBL document CHEMBL1212734, “In vitro pharmacodynamics of levofloxacin and other aerosolized antibiotics under multiple conditions relevant to chronic pulmonary infection in cystic fibrosis” (2010)
